Usually IC50 stands for the concentration needed to halve the response being measured. A word on the EC50: it is the concentration that produces a half-maximal response.

The source of these data is ChEMBL document CHEMBL1157725 (Bioorg Med Chem, 2010).

Assay [1] deals with MCF7. Nature of the assay: Antiproliferative activity against human MCF7 cells after 24 hrs by SRB assay. Format: functional, cell-based. Particulars: MCF7, 24 h. An outline of the steps:
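MCF-7 cells are grown for 24 h with or without drug, then for a further 48 h. Total cell protein is measured by sulforhodamine B staining, and the IC₅₀ is derived from it.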
Background: Sulforhodamine B stains cellular protein and so reports cell mass.

Assay [2] in a line: Inhibition of tubulin polymerization by turbidimetry. An outline of the steps: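 Tubulin at 10 µM (1.0 mg/mL). Polymerization followed turbidimetrically at 350 nm in temperature-controlled spectrophotometers.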
The nature of assay [3]: Inhibition of tubulin in rat A10 cells assessed as induction of cellular microtubule disassembly after 18 hrs by indirect immunofluorescence technique. In kind it is cell-based. Particulars: A10, 18 h. In short, it runs like this:
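A-10 cells plated on glass coverslips and treated with compound at varying concentrations for 18 h. After fixation, microtubules immunostained with a β-tubulin antibody (indirect immunofluorescence) and nuclei stained with DAPI. Read by fluorescence microscopy. Percentage of cellular microtubule loss estimated visually across the concentration range.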

Regarding `COc1ccc(C(=O)/C=C/c2cc(OC)c(OC)c(OC)c2)cc1O`, the IC50 in assay [1] is greater than 2500 nM; in assay [2] it was greater than 40000 nM. For the same compound, in assay [3], the half-maximal effective concentration (EC50) came to 18000 nM.

Turning to `COc1ccc(/C=C\c2cc(OC)c(OC)c(OC)c2)cc1O` [COMBRETASTATIN A4], the half-inhibitory concentration (IC50) in assay [1] came to 32 nM. The 50% effective concentration (EC50) in assay [3] was less than 25 nM.
